In ChEMBL document CHEMBL1135826, “Antimicrobial peptides: synthesis and antibacterial activity of linear and cyclic drosocin and apidaecin 1b analogues” (2002):
Converted amounts (≈) assume the structure as drawn. Where a SMILES comes first, the peptide text is derived from it. The star is where a group is joined. X2 = CC(=O)N[C@@H]1[C@@H](O)[C@H](O)[C@@H](CO)O[C@@H]1*; βGal = OC[C@H]1O[C@@H](*)[C@H](O)[C@@H](O)[C@H]1O; X1 = OC[C@H]1O[C@H](*)[C@H](O)[C@@H](O)[C@H]1O

Key:
Pseudomonas aeruginosa = assay: Minimum inhibitory concentration (lowest peptide concentration) required to prevent visible bacterial growth after 18 hr of incubation at 37 C in Mueller-Hinton broth against Pseudomonas aeruginosa ATCC 27853; type: functional; settings: ATCC 27853, 18 h
Method in brief: (§1)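 Broth microdilution susceptibility test per NCCLS guidelines, in Mueller–Hinton broth with about 1.5–2.0 × 10^5 CFU/mL inoculum. Plates were incubated 18 h at 37 °C. MIC was taken as the lowest peptide concentration with no visible growth. Strains were ATCC strains or clinical isolates; E. coli O18:K1:H7 Bort is an encapsulated isolate from neonatal spinal fluid, and the S. aureus isolate is MRSA.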

Escherichia coli [1] = assay: Minimum inhibitory concentration (lowest peptide concentration) required to prevent visible bacterial growth after 18 hr of incubation at 37 C in Mueller-Hinton broth against Escherichia coli ML-35; type: functional; method in brief: as §1
Klebsiella pneumoniae [2] = assay: Minimum inhibitory concentration (lowest peptide concentration) required to prevent visible bacterial growth after 18 hr of incubation at 37 C in Mueller-Hinton broth against Klebsiella pneumoniae 79; type: functional; method in brief: as §1
Escherichia coli [3] = assay: Minimum inhibitory concentration (lowest peptide concentration) required to prevent visible bacterial growth after 18 hr of incubation at 37 C in Mueller-Hinton broth against Escherichia coli O18:K1:H7; type: functional; method in brief: as §1
Klebsiella pneumoniae [4] = assay: Minimum inhibitory concentration (lowest peptide concentration) required to prevent visible bacterial growth after 18 hr of incubation at 37 C in Mueller-Hinton broth against Klebsiella pneumoniae 22; type: functional; method in brief: as §1
Acinetobacter baumannii = assay: Minimum inhibitory concentration (lowest peptide concentration) required to prevent visible bacterial growth after 18 hr of incubation at 37 C in Mueller-Hinton broth against Acinetobacter baumannii 118A; type: functional; method in brief: as §1
Staphylococcus aureus = assay: Minimum inhibitory concentration (lowest peptide concentration) required to prevent visible bacterial growth after 18 hr of incubation at 37 C in Mueller-Hinton broth against Staphylococcus aureus G; type: functional; method in brief: as §1
Salmonella typhimurium = assay: Minimum inhibitory concentration (lowest peptide concentration) required to prevent visible bacterial growth after 18 hr of incubation at 37 C in Mueller-Hinton broth against Salmonella Typhimurium ATCC 14028; type: functional, Salmonella enterica subsp. enterica serovar Typhimurium; settings: Salmonella enterica; method in brief: as §1
Escherichia coli [5] = assay: Minimum inhibitory concentration (lowest peptide concentration) required to prevent visible bacterial growth after 18 hr of incubation at 37 C in Mueller-Hinton broth against Escherichia coli ATCC 25922; type: functional; settings: ATCC 25922, 18 h; method in brief: as §1
Salmonella enteritidis [6] = assay: Minimum inhibitory concentration (lowest peptide concentration) required to prevent visible bacterial growth after 18 hr of incubation at 37 C in Mueller-Hinton broth against Salmonella enteritidis D5; settings: Salmonella enterica
[7] = system: Staphylococcus epidermidis; assay: Minimum inhibitory concentration (lowest peptide concentration) required to prevent visible bacterial growth after 18 hr of incubation at 37 C in Mueller-Hinton broth against Staphylococcus epidermidis 4; type: functional; method in brief: as §1
Salmonella enteritidis [8] = assay: Minimum inhibitory concentration (lowest peptide concentration) required to prevent visible bacterial growth after 18 h of incubation at 37 C in Mueller-Hinton broth against […]; type: functional, Salmonella enterica subsp. enterica serovar Enteritidis; settings: Salmonella enterica; method in brief: as §1
Escherichia coli [9] = assay: Minimum inhibitory concentration (lowest peptide concentration) required to prevent visible bacterial growth after 18 hr of incubation at 37 C in Mueller-Hinton broth against Escherichia coli D21; type: functional; method in brief: as §1
Escherichia coli [10] = assay: Minimum inhibitory concentration (lowest peptide concentration) required to prevent visible bacterial growth after 18 hr of incubation at 37 C in Mueller-Hinton broth against Escherichia coli D22; type: functional; method in brief: as §1

| Structure (SMILES) | MIC (Pseudomonas aeruginosa) [µM] | MIC (Escherichia coli [1]) [µM] | MIC (Klebsiella pneumoniae [2]) [µM] | MIC (Escherichia coli [3]) [µM] | MIC (Klebsiella pneumoniae [4]) [µM] | MIC (Acinetobacter baumannii) [µM] | MIC (Staphylococcus aureus) [µM] | MIC (Salmonella typhimurium) [µM] | MIC (Escherichia coli [5]) [µM] | MIC (Salmonella enteritidis [6]) [µM] | MIC [7] [µM] | MIC (Salmonella enteritidis [8]) [µM] | MIC (Escherichia coli [9]) [µM] | MIC (Escherichia coli [10]) [µM] |
| --- | --- | --- | --- | --- | --- | --- | --- | --- | --- | --- | --- | --- | --- | --- |
| CC[C@H](C)[C@H](NC(=O)[C@@H]1CCCN1C(=O)[C@H](CCCN=C(N)N)NC(=O)[C@@H]1CCCN1C(=O)[C@H](Cc1c[nH]cn1)NC(=O)[C@H](CO)NC(=O)[C@@H](NC(=O)[C@@H]1CCCN1C(=O)[C@H](CCCN=C(N)N)NC(=O)[C@@H]1CCCN1C(=O)[C@H](CO)NC(=O)[C@H](Cc1ccc(O)cc1)NC(=O)[C@@H]1CCCN1C(=O)[C@H](CCCN=C(N)N)NC(=O)[C@@H]1CCCN1C(=O)[C@H](CCCCN)NC(=O)CN)[C@@H](C)O[C@H]1O[C@H](CO)[C@H](O)[C@H](O)[C@H]1O)C(=O)N[C@@H](CCCN=C(N)N)C(=O)N[C@H](C(=O)O)C(C)C (H-GKPRPYSPRPT(X1)SHPRPIRV-OH) | > 128 | 2 (≈ 4.72 µg/mL) | 32 (≈ 75.5 µg/mL) | 2 (≈ 4.72 µg/mL) | 32 (≈ 75.5 µg/mL) | > 128 | > 64 | 8 (≈ 18.9 µg/mL) | 2 (≈ 4.72 µg/mL) | 2 (≈ 4.72 µg/mL) | > 64 | 4 (≈ 9.44 µg/mL) | > 64 | 2 (≈ 4.72 µg/mL) |
| CC[C@H](C)[C@H](NC(=O)[C@@H]1CCCN1C(=O)[C@H](CCCN=C(N)N)NC(=O)[C@@H]1CCCN1C(=O)[C@H](Cc1c[nH]cn1)NC(=O)[C@H](CO)NC(=O)[C@@H](NC(=O)[C@@H]1CCCN1C(=O)[C@H](CCCN=C(N)N)NC(=O)[C@@H]1CCCN1C(=O)[C@H](CO)NC(=O)[C@H](Cc1ccc(O)cc1)NC(=O)[C@@H]1CCCN1C(=O)[C@H](CCCN=C(N)N)NC(=O)[C@@H]1CCCN1C(=O)[C@H](CCCCN)NC(=O)CN)[C@@H](C)O[C@H]1O[C@H](CO)[C@@H](O)[C@H](O)[C@H]1NC(C)=O)C(=O)N[C@@H](CCCN=C(N)N)C(=O)N[C@H](C(=O)O)C(C)C (H-GKPRPYSPRPT(X2)SHPRPIRV-OH) | > 128 | 1 (≈ 2.4 µg/mL) | 8 (≈ 19.2 µg/mL) | 1 (≈ 2.4 µg/mL) | 4 (≈ 9.61 µg/mL) | > 128 | > 64 | 2 (≈ 4.8 µg/mL) | 1 (≈ 2.4 µg/mL) | 1 (≈ 2.4 µg/mL) | > 64 | 2 (≈ 4.8 µg/mL) | 8 (≈ 19.2 µg/mL) | 1 (≈ 2.4 µg/mL) |
| CC[C@H](C)[C@H](NC(=O)[C@@H]1CCCN1C(=O)[C@H](CCCN=C(N)N)NC(=O)[C@@H]1CCCN1C(=O)[C@H](Cc1c[nH]cn1)NC(=O)[C@H](CO)NC(=O)[C@@H](NC(=O)[C@@H]1CCCN1C(=O)[C@H](CCCN=C(N)N)NC(=O)[C@@H]1CCCN1C(=O)[C@H](CO)NC(=O)[C@H](Cc1ccc(O)cc1)NC(=O)[C@@H]1CCCN1C(=O)[C@H](CCCN=C(N)N)NC(=O)[C@@H]1CCCN1C(=O)[C@H](CCCCN)NC(=O)CN)[C@@H](C)O[C@@H]1O[C@H](CO)[C@H](O)[C@H](O)[C@H]1O)C(=O)N[C@@H](CCCN=C(N)N)C(=O)N[C@H](C(=O)O)C(C)C (H-GKPRPYSPRPT(βGal)SHPRPIRV-OH) | > 128 | 1 (≈ 2.36 µg/mL) | 8 (≈ 18.9 µg/mL) | 2 (≈ 4.72 µg/mL) | 16 (≈ 37.8 µg/mL) | > 128 | > 64 | 8 (≈ 18.9 µg/mL) | 4 (≈ 9.44 µg/mL) | 4 (≈ 9.44 µg/mL) | > 64 | 4 (≈ 9.44 µg/mL) | > 64 | 2 (≈ 4.72 µg/mL) |
| CC[C@H](C)[C@H](NC(=O)[C@H](Cc1ccc(O)cc1)NC(=O)[C@@H](NC(=O)[C@@H]1CCCN1C(=O)[C@H](CCCN=C(N)N)NC(=O)[C@H](CC(N)=O)NC(=O)[C@H](CC(N)=O)NC(=O)CN)C(C)C)C(=O)N1CCC[C@H]1C(=O)N[C@@H](CCC(N)=O)C(=O)N1CCC[C@H]1C(=O)N[C@@H](CCCN=C(N)N)C(=O)N1CCC[C@H]1C(=O)N[C@H](C(=O)N1CCC[C@H]1C(=O)N[C@@H](Cc1c[nH]cn1)C(=O)N1CCC[C@H]1C(=O)N[C@@H](CCCN=C(N)N)C(=O)N[C@@H](CC(C)C)C(=O)O)[C@@H](C)O[C@H]1O[C@H](CO)[C@@H](O)[C@H](O)[C@H]1NC(C)=O (H-GNNRPVYIPQPRPT(X2)PHPRL-OH) | > 128 | 32 (≈ 77.2 µg/mL) | > 128 | 64 (≈ 154 µg/mL) | > 128 | > 128 | > 64 | 64 (≈ 154 µg/mL) | 32 (≈ 77.2 µg/mL) | 64 (≈ 154 µg/mL) | > 64 | > 64 | > 64 | 32 (≈ 77.2 µg/mL) |
| CC[C@H](C)[C@H](NC(=O)[C@@H]1CCCN1C(=O)[C@H](CCCN=C(N)N)NC(=O)[C@@H]1CCCN1C(=O)[C@H](Cc1c[nH]cn1)NC(=O)[C@@H]1CSSC[C@H](NC(=O)[C@H](Cc2ccc(O)cc2)NC(=O)[C@@H]2CCCN2C(=O)[C@H](CCCN=C(N)N)NC(=O)[C@@H]2CCCN2C(=O)[C@H](CCCCN)NC(=O)CN)C(=O)N2CCC[C@H]2C(=O)N[C@@H](CCCN=C(N)N)C(=O)N2CCC[C@H]2C(=O)N[C@@H]([C@@H](C)O)C(=O)N1)C(=O)N[C@@H](CCCN=C(N)N)C(=O)N[C@H](C(=O)O)C(C)C (HELM PEPTIDE1{G.K.P.R.P.Y.C.P.R.P.T.C.H.P.R.P.I.R.V}$PEPTIDE1,PEPTIDE1,7:R3-12:R3$$$V2.0) | > 64 | > 64 | > 64 | > 64 | > 64 | > 64 | > 64 | > 64 | > 64 | > 64 | > 64 | > 64 | > 64 | > 64 |
| CC[C@H](C)[C@@H]1NC(=O)[C@@H]2CCCN2C(=O)[C@H](CCCNC(=N)N)NC(=O)[C@@H]2CCCN2C(=O)[C@H](Cc2cnc[nH]2)NC(=O)[C@H](CO)NC(=O)[C@H]([C@@H](C)O)NC(=O)[C@@H]2CCCN2C(=O)[C@H](CCCNC(=N)N)NC(=O)[C@@H]2CCCN2C(=O)[C@H](CO)NC(=O)[C@H](Cc2ccc(O)cc2)NC(=O)[C@@H]2CCCN2C(=O)[C@H](CCCNC(=N)N)NC(=O)[C@@H]2CCCN2C(=O)[C@H](CCCCN)NC(=O)CNC(=O)[C@H](C(C)C)NC(=O)[C@H](CCCNC(=N)N)NC(=O)[C@H]([C@@H](C)CC)NC(=O)[C@@H]2CCCN2C(=O)[C@H](CCCNC(=N)N)NC(=O)[C@@H]2CCCN2C(=O)[C@H](Cc2cnc[nH]2)NC(=O)[C@H](CO)NC(=O)[C@H]([C@@H](C)O)NC(=O)[C@@H]2CCCN2C(=O)[C@H](CCCNC(=N)N)NC(=O)[C@@H]2CCCN2C(=O)[C@H](CO)NC(=O)[C@H](Cc2ccc(O)cc2)NC(=O)[C@@H]2CCCN2C(=O)[C@H](CCCNC(=N)N)NC(=O)[C@@H]2CCCN2C(=O)[C@H](CCCCN)NC(=O)CNC(=O)[C@H](C(C)C)NC(=O)[C@H](CCCNC(=N)N)NC1=O (HELM PEPTIDE1{G.K.P.R.P.Y.S.P.R.P.T.S.H.P.R.P.I.R.V.G.K.P.R.P.Y.S.P.R.P.T.S.H.P.R.P.I.R.V}$PEPTIDE1,PEPTIDE1,1:R1-38:R2$$$V2.0) | > 64 | > 64 | > 64 | > 64 | > 64 | > 64 | > 64 | > 64 | > 64 | > 64 | > 64 | > 64 | > 64 | > 64 |
